The source of these data is ChEMBL document CHEMBL4004837, “Synthesis and Characterization of Urofuranoic Acids: In Vivo Metabolism of 2-(2-Carboxyethyl)-4-methyl-5-propylfuran-3-carboxylic Acid (CMPF) and Effects on in Vitro Insulin Secretion” (J Med Chem, 2017).

Series [1] is described as follows: Drug metabolism in CD1 mouse muscle assessed as oxidative metabolites formation at 6 mg/kg, ip dosed once daily for 3 days followed by dosing of 1:1 mixtures of 2-(2-Carboxyethyl)-4-methyl-5-propyl-(3-13C-furan)-3-13Ccarboxylateand test compound on day 4 and 5 measured 1 hr post dose on day 5 by HPLC-MS analysis. The format is ADME, organism-based, Muscle tissue. The following applies: in vivo. In short, it runs like this: (§1)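 CMPF given 6 mg/kg i.p. once daily for three days. On days four and five, 1:1 mixtures of stable-isotope-labelled and unlabelled CMPF were dosed. Mice were killed 1 h after the day-five dose. Plasma, adipose, muscle and liver were collected and analysed by HPLC-MS (MS/MS for product ions). Metabolites were identified by their distinctive isotope patterns from the labelled/unlabelled mixture.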

The nature of series [2]: Drug metabolism in CD1 mouse muscle assessed as diacylglycerol conjugate formation at 6 mg/kg, ip dosed once daily for 3 days followed by dosing of 1:1 mixtures of 2-(2-Carboxyethyl)-4-methyl-5-(1-propyl-1-13C)furan-3-carboxylic Acid and test compound on day 4 and 5 measured 1 hr post dose on day 5 by HPLC-MS analysis. Type of series: ADME, organism-based, Muscle tissue. The following applies: in vivo. The gist of the method: (§2)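 Mice received CMPF 6 mg/kg intraperitoneally for three days, then 1:1 labeled/unlabeled CMPF mixtures on days four and five. On day five they were euthanized 1 h post-dose, and plasma, adipose, muscle and liver were collected. Samples were analysed by HPLC-MS, with MS/MS of product ions. Metabolites were identified by the distinctive isotope patterns from the 1:1 label mixture.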

Series [3] in a line: Drug metabolism in CD1 mouse adipose assessed as oxidative metabolites formation at 6 mg/kg, ip dosed once daily for 3 days followed by dosing of 1:1 mixtures of 2-(2-Carboxyethyl)-4-methyl-5-propyl-(3-13C-furan)-3-13Ccarboxylateand test compound on day 4 and 5 measured 1 hr post dose on day 5 by HPLC-MS analysis. The format is ADME, organism-based, Adipose tissue. The following applies: in vivo. In short, it runs like this: as §2

The nature of series [4]: Drug metabolism in CD1 mouse adipose assessed as monoacylglycerol conjugate formation at 6 mg/kg, ip dosed once daily for 3 days followed by dosing of 1:1 mixtures of 2-(2-Carboxyethyl)-4-methyl-5-propyl-(3-13C-furan)-3-13Ccarboxylateand test compound on day 4 and 5 measured 1 hr post dose on day 5 by HPLC-MS analysis. The format is ADME, organism-based, Adipose tissue. Conditions: in vivo. In short, it runs like this: as §2

Series [5] is described as follows: Drug metabolism in CD1 mouse adipose assessed as glycerol conjugate formation at 6 mg/kg, ip dosed once daily for 3 days followed by dosing of 1:1 mixtures of 2-(2-Carboxyethyl)-4-methyl-5-propyl-(3-13C-furan)-3-13Ccarboxylateand test compound on day 4 and 5 measured 1 hr post dose on day 5 by HPLC-MS analysis. The format is ADME, organism-based, Adipose tissue. The following applies: in vivo. The gist of the method:
as §2

Series [6] in a line: Drug metabolism in CD1 mouse muscle assessed as loss of C2 carboxyl during fragmentation at 6 mg/kg, ip dosed once daily for 3 days followed by dosing of 1:1 mixtures of 2-(2-Carboxyethyl)-4-methyl-5-propyl-(3-13C-furan)-3-13Ccarboxylate and test compound on day 4 and 5 measured 1 hr post dose on day 5 by HPLC-MS analysis. The format is ADME, organism-based, Muscle tissue. Conditions: in vivo. The gist of the method: as §2

In series [7] the test system is Plasma. Kind of series: Drug metabolism in CD1 mouse plasma assessed as oxidative metabolites formation at 6 mg/kg, ip dosed once daily for 3 days followed by dosing of 1:1 mixtures of 2-(2-(Carboxy-13C)ethyl)-4-methyl-5-propylfuran-3-carboxylic-2-13C Acid and test compound on day 4 and 5 measured 1 hr post dose on day 5 by HPLC-MS analysis. The format is ADME, organism-based. The following applies: in vivo. In short, it runs like this:
as §1

Series [8] relates to Plasma. Description: Drug metabolism in CD1 mouse plasma assessed as loss of C2 carboxyl during fragmentation at 6 mg/kg, ip dosed once daily for 3 days followed by dosing of 1:1 mixtures of 2-(2-Carboxyethyl)-4-methyl-5-propyl-(3-13C-furan)-3-13Ccarboxylate and test compound on day 4 and 5 measured 1 hr post dose on day 5 by HPLC-MS analysis. The format is ADME, organism-based. The following applies: in vivo. The gist of the method:
as §1

The nature of series [9]: Drug metabolism in CD1 mouse muscle assessed as monoacylglycerol conjugate formation at 6 mg/kg, ip dosed once daily for 3 days followed by dosing of 1:1 mixtures of 2-(2-Carboxyethyl)-4-methyl-5-propyl-(3-13C-furan)-3-13Ccarboxylateand test compound on day 4 and 5 measured 1 hr post dose on day 5 by HPLC-MS analysis. Type of series: ADME, organism-based, Muscle tissue. The following applies: in vivo. The gist of the method:
as §2

The subject of the next series is HEK293. Description: Cytotoxicity against HEK293 cells assessed as fold change in capase3/7 activity by Caspase-Glo 3/7 assay relative to DMSO. Type of series: cell-based. The following applies: human.
The subject of series [10] is Plasma. Description: Drug metabolism in CD1 mouse plasma assessed as glucuronide conjugate formation at 6 mg/kg, ip dosed once daily for 3 days followed by dosing of 1:1 mixtures of 2-(2-(Carboxy-13C)ethyl)-4-methyl-5-propylfuran-3-carboxylic-2-13C Acid and test compound on day 4 and 5 measured 1 hr post dose on day 5 by HPLC-MS analysis. The format is ADME, organism-based. Conditions: in vivo. The gist of the method:
as §1

Series [11] can be described thus: Suppression of glucose-stimulated insulin secretion in mouse pancreatic islet at 200 uM incubated for 24 hrs followed by glucose stimulation for 20 mins by HTRF assay. Type of series: ADME, cell-based. In short, it runs like this: (§3)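 Mouse islets treated with compounds at 200 µM. Insulin secretion was then measured under low- and high-glucose GSIS conditions and under KCl stimulation, and intracellular insulin content was measured. Mean of n = 4-5 experiments with SEM.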
(In general: TR-FRET usually uses a lanthanide donor and a delayed reading to cut background.)

Series [12] can be described thus: Drug metabolism in CD1 mouse muscle assessed as diacylglycerol conjugate formation at 6 mg/kg, ip dosed once daily for 3 days followed by dosing of 1:1 mixtures of 2-(2-(Carboxy-13C)ethyl)-4-methyl-5-propylfuran-3-carboxylic-2-13C Acid and test compound on day 4 and 5 measured 1 hr post dose on day 5 by HPLC-MS analysis. The format is ADME, organism-based, Muscle tissue. Conditions: in vivo. In short, it runs like this:
as §2

Series [13] in a line: Drug metabolism in CD1 mouse muscle assessed as monoacylglycerol conjugate formation at 6 mg/kg, ip dosed once daily for 3 days followed by dosing of 1:1 mixtures of 2-(2-Carboxyethyl)-4-methyl-5-(1-propyl-1-13C)furan-3-carboxylic Acid and test compound on day 4 and 5 measured 1 hr post dose on day 5 by HPLC-MS analysis. Type of series: ADME, organism-based, Muscle tissue. Conditions: in vivo. The gist of the method: as §2

A short description of series [14]: Effect on insulin content in KCl-stimulated mouse pancreatic islet at 200 uM incubated for 24 hrs followed by KCl stimulation for 20 mins by HTRF assay. Type of series: ADME, cell-based. The gist of the method:
as §3

Series [15] can be described thus: Clearance in mouse at 3 mg/kg, iv. Type of series: ADME, organism-based. The following applies: in vivo.
Series [16] concerns Plasma. Kind of series: Drug metabolism in CD1 mouse plasma assessed as monoacylglycerol conjugate formation at 6 mg/kg, ip dosed once daily for 3 days followed by dosing of 1:1 mixtures of 2-(2-(Carboxy-13C)ethyl)-4-methyl-5-propylfuran-3-carboxylic-2-13C Acid and test compound on day 4 and 5 measured 1 hr post dose on day 5 by HPLC-MS analysis. The following applies: in vivo. The format is ADME, organism-based. The gist of the method: as §1

Series [17] concerns Plasma. Kind of series: Drug metabolism in CD1 mouse plasma assessed as glycerol conjugate formation at 6 mg/kg, ip dosed once daily for 3 days followed by dosing of 1:1 mixtures of 2-(2-(Carboxy-13C)ethyl)-4-methyl-5-propylfuran-3-carboxylic-2-13C Acid and test compound on day 4 and 5 measured 1 hr post dose on day 5 by HPLC-MS analysis. The format is ADME, organism-based. The following applies: in vivo. In short, it runs like this: as §1

Series [18] in a line: Suppression of glucose stimulated insulin secretion in mouse pancreatic islet at 200 uM incubated for 24 hrs followed by glucose stimulation for 20 mins by HTRF assay relative to control.
In a further series the test system is Liver. Kind of series: Drug metabolism in CD1 mouse liver assessed as glycerol conjugate formation at 6 mg/kg, ip dosed once daily for 3 days followed by dosing of 1:1 mixtures of 2-(2-(Carboxy-13C)ethyl)-4-methyl-5-propylfuran-3-carboxylic-2-13C Acid and test compound on day 4 and 5 measured 1 hr post dose on day 5 by HPLC-MS analysis. The format is ADME, organism-based. Conditions: in vivo. In short, it runs like this: as §2

The term clearance denotes a measure of how efficiently the substance is removed, as volume per time. A high value points to a high capacity for elimination. Consider `CCCc1oc(CCC(=O)O)c(C(=O)O)c1C`, for which the Drug metabolism result is given as “Metabolite_Notdetected” in [1]; “Metabolite_Notdetected” in series [2]; “Metabolite_Notdetected” in [3]; “Metabolite_Notdetected” in series [4]; “Metabolite_Notdetected” in series [5]; “Metabolite_Detected” in series [6]. Moreover, the Drug metabolism entry in the series with Plasma [7] is “Metabolite_Notdetected”; with Plasma [8], “Metabolite_Detected”; in [9] it was “Metabolite_Notdetected”; with Plasma [10] it was “Metabolite_Detected”; in series [12], “Metabolite_Notdetected”; in series [13], “Metabolite_Notdetected”. The Drug metabolism result with Plasma [16], in the series with Plasma [17] and in the series on Liver was “Metabolite_Notdetected” in each case. Further, in the series with HEK293, the fold change (FC) lay within 0.8 to 1.1. Moreover, the Activity entry in series [11] is listed as “Toxic”; in series [14], “Non-Toxic”; in [18], “Toxic”. The same compound displayed a clearance in [15] of 0.85 mL/min/kg.
